# Data from ChEMBL document CHEMBL1150607, “Ancistrocongolines A-D, new naphthylisoquinoline alkaloids from ancistrocladus congolensis” (J Nat Prod, 2002).
# How the values were obtained:
# [1] = Cytotoxicity against rat L6 cells after 72 hrs by alamar blue assay; assay type: cell-based
# Procedure, shortened: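 L-6 cells in RPMI 1640 with 10% FBS exposed to serial drug dilutions, protocol closely following the T. b. rhodesiense assay; viability read with Alamar Blue, expressed as IC50.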
# Plasmodium falciparum = assay: Antimalarial activity against Plasmodium falciparum K1 in human erythrocytes after 48 hrs by [3H]hypoxanthine uptake; assay type: functional, organism-based
# Procedure, shortened: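 Infected human red cells with chloroquine/pyrimethamine-resistant K1 strain exposed to serial dilutions 48 h, 37 °C, reduced O2/elevated CO2; [³H]-hypoxanthine then added, 24 h further incubation, harvested on glass fibre filters, scintillation counted. IC50 from sigmoidal inhibition curve; duplicate, repeated at least once.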
# [2] = test system: Trypanosoma brucei rhodesiense; assay: Antitrypanosomal activity against Trypanosoma brucei rhodesiense after 72 hrs by alamar blue assay; assay type: functional, organism-based
# Procedure, shortened: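 STIB 900 trypanosomes in Minimum Essential Medium with 2-mercaptoethanol and 15% heat-inactivated horse serum, serial drug dilutions, 72 h at 37 °C, 5% CO2; Alamar Blue added, 2–4 h more, fluorescence read ex 530/em 590 nm. Signal expressed as percent of control; IC50 determined.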
# Trypanosoma cruzi = assay: Antitrypanosomal activity against Trypanosoma cruzi Tulahuen strain C2C4 containing galactosidase gene in rat L6 cells after 4 days; assay type: functional, organism-based; settings: L6, 96 h
# Procedure, shortened: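 L-6 cells seeded 2000/well in RPMI 1640, 10% FBS, 2 mM L-glutamine; after 24 h, 5000 Lac Z trypomastigotes added with serial drug dilutions, 4 days at 37 °C, 5% CO2. CPRG/Nonidet substrate added, colour read at 540 nm after 2–4 h; IC50 from sigmoidal inhibition curve.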
# Leishmania donovani = assay: Antileishmanial activity against Leishmania donovani; assay type: functional, organism-based
SMILES,IC50 (Plasmodium falciparum) [µg/mL],IC50 [2] [µg/mL],IC50 (Trypanosoma cruzi) [µg/mL],IC50 (Leishmania donovani) [µg/mL],IC50 at 72 h [1] [µg/mL]
COc1cc(C)cc2c(-c3c(O)cc(O)c4c3C[C@@H](C)N(C)[C@@H]4C)ccc(O)c12 [ANCISTROCONGOLINE A],0.214,2.97,39.9,–,90
C[C@@H]1CC[C@H]2[C@@H](C)C(=O)O[C@@H]3O[C@@]4(C)CC[C@@H]1[C@]32OO4 [ARTEMISININ],0.001,–,–,–,–
O=C(Cn1ccnc1[N+](=O)[O-])NCc1ccccc1 [BENZNIDAZOLE],–,–,0.382,–,–

# Second part, led by results:
IC50 (Plasmodium falciparum) [µg/mL],IC50 [2] [µg/mL],IC50 (Trypanosoma cruzi) [µg/mL],IC50 (Leishmania donovani) [µg/mL],SMILES,IC50 at 72 h [1] [µg/mL]
0.158,2.54,17.4,18.8,COc1cc(O)c2c(c1-c1ccc(OC)c3c(OC)cc(C)cc13)C[C@@H](C)N(C)[C@@H]2C [ANCISTROCONGOLINE B],33.4
3,15.9,≥ 90,19.3,COc1cc(O)c(-c2ccc(OC)c3c(OC)cc(C)cc23)c2c1[C@@H](C)N(C)[C@H](C)C2 [ANCISTROCONGOLINE C],≥ 90
1.98,5.86,30.1,> 30,COc1c(-c2c(C)cc(OC)c3c(OC)cccc23)c(O)cc2c1[C@@H](C)N[C@H](C)C2 [ANCISTROCONGOLINE D],27.7
0.164,1.87,14.5,25.1,COc1cc(C)cc2c(-c3c(O)cc(O)c4c3C[C@@H](C)N[C@@H]4C)ccc(O)c12 [KORUPENSAMINE A],38
